High-throughput results (PubChem BioAssay)
MEKK3 PB1 HTS = raises or lowers MEK5 binding to the human MEKK3 PB1 domain; Q99759; bead-based flow cytometry, Alexa488-MEK5 binding to MEKK3; actives lie on both sides; 0 = blocked by unlabeled MEK5, 100 = vehicle; binding response (% of control), % at 10 µM; 290,000 compounds, 1.4% hits;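 active means binding response more than 3 SD above or below the average of its plate-row segment, actives on both sides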;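 further: Alexa488 bead fluorescence after subtracting the streptavidin-only scavenger bead signal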
Target sequence (Q99759 whole entry, looked up, the tested form may be a part): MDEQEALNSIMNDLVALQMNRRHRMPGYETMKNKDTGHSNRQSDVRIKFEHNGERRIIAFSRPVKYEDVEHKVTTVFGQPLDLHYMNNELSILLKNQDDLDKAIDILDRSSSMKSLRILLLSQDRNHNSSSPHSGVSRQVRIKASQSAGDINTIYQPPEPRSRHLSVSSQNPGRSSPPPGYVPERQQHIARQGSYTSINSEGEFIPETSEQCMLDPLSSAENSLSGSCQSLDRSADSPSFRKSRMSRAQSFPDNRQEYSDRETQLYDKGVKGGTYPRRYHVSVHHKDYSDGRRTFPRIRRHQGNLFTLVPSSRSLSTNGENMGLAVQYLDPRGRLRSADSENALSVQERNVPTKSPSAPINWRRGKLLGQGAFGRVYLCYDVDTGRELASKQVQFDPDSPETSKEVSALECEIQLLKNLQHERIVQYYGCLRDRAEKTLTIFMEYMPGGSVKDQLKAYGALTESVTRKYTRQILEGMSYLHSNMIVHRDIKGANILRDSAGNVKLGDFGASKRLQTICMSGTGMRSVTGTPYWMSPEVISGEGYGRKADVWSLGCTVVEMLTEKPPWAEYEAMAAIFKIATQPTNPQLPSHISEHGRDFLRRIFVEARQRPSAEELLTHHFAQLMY
MEKK2 mut-MEK5 = signal of MEK5 binding to mutant human MEKK2 PB1 domain | percent response, % at 10 µM | AID 1530 | 290,000 compounds, 0.35% hits | bead flow cytometry, Alexa488-MEK5 binding to MEKK2 mutant; in the data active means percent response above about 24%, passing the limit was not always enough
IMP-1 inh = blocks Pseudomonas aeruginosa IMP-1 metallo-beta-lactamase. purified IMP-1, nitrocefin hydrolysis, epi-absorbance fluorescence. AID 1556. 290,000 compounds, 0.45% hits. inhibition, % at 5.6 µM;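 active means inhibition above the mean plus 3 SD of all compounds in the same screening run, cut at about 4.5% in these data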;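 further: 0% = IMP-1 with DMSO and 100% = DMSO wells lacking enzyme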
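system = purified recombinant IMP-1 beta-lactamase | amount = 0.2 nM IMP-1, as dispensed | medium = HEPES buffer pH 7.1 with ZnSO4 and Brij 35 | times = 25 °C, 15 min preincubation, 25 min reaction | detection = plate fluorescence quenching by hydrolysis product, ex 480/em 530 nm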
MEKK2 WT-MEK5 = raises or lowers MEK5 binding to wildtype human MEKK2 PB1 domain | Q9Y2U5 | bead flow cytometry, Alexa488-MEK5 binding to MEKK2 WT; actives lie on both sides | binding response (% of control), % at 10 µM | 290,000 compounds, 1.1% hits | AID 1531; in the data active means binding response below about 67% or above about 130%
VIM-2 inhibitor = blocks Pseudomonas aeruginosa VIM-2 metallo-beta-lactamase | purified VIM-2, nitrocefin hydrolysis, epi-absorbance fluorescence | inhibition, % at 5.6 µM | 290,000 compounds, 0.89% hits;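 active means inhibition above the mean of all tested compounds plus 3 SD, cutoff set per screening run, cut at about 7.5% in these data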;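 further: red hydrolysis product quenches plate fluorescence so inhibitors raise well fluorescence; 0% = enzyme with DMSO and 100% = DMSO without enzyme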
VIM-2 confirm = VIM-2 inhibition, confirmation assay; shares compounds with IMP-1 inh; purified VIM-2 enzyme, nitrocefin absorbance; inhibition, % at 5.6 µM; 200 compounds, 73% hits; in the data active means inhibition above about 8%;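 further: 0% = enzyme with vehicle and 100% = no enzyme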
TEM-1 counter = blocks E. coli TEM-1 beta-lactamase, VIM-2 IMP-1 counter-screen; shares compounds with IMP-1 inh; nitrocefin absorbance inhibition; inhibition, % at 5.6 µM; 200 compounds, 50% hits; in the data active means inhibition above about 0.66%
IMP-1 inh conf = confirmation of P. aeruginosa IMP-1 metallo-beta-lactamase inhibitors; shares compounds with IMP-1 inh; purified IMP-1 enzyme, absorbance substrate hydrolysis; inhibition, % at 5.6 µM; 200 compounds, 60% hits; AID 2189; in the data active means inhibition above about 4.9%;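 further: 0% = enzyme with vehicle and 100% = vehicle without enzyme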
An asterisk follows results filed as active. The list is not random: actives were taken first. Their share in the collection is about 3.4%.

What do the screens show for `Nc1ccc2nc3c(=O)n(CCc4ccccc4)c(=O)[nH]c3nc2c1`?
MEKK3 PB1 HTS: 100; MEKK2 mut-MEK5: -8; IMP-1 inh: 11*; MEKK2 WT-MEK5: 92; VIM-2 inhibitor: 9.1*; VIM-2 confirm: 19*; TEM-1 counter: 33*; IMP-1 inh conf: 18*

How did COc1cc(C(=O)ONC(=O)c2ccc(OC(F)F)cc2)cc(OC)c1OC do in these assays?
MEKK3 PB1 HTS: 98; MEKK2 mut-MEK5: 3; IMP-1 inh: -2; MEKK2 WT-MEK5: 98; VIM-2 inhibitor: -3

How did c1ccc(Nc2ccccc2Nc2ccccn2)nc1 do in these assays?
MEKK3 PB1 HTS: 111; MEKK2 mut-MEK5: 10; IMP-1 inh: 50*; MEKK2 WT-MEK5: 112; VIM-2 inhibitor: 32*; VIM-2 confirm: 3; TEM-1 counter: 1.1*; IMP-1 inh conf: 1

Results for O=C(NC1CC1)C1CCN(c2ncnc3c2sc2cccc(F)c23)CC1 ?
MEKK3 PB1 HTS: 101; MEKK2 mut-MEK5: 0; IMP-1 inh: 5.1*; MEKK2 WT-MEK5: 103; VIM-2 inhibitor: 14*; VIM-2 confirm: 28*; TEM-1 counter: -6; IMP-1 inh conf: -1

What do the screens show for `COc1ccccc1NC(=O)CN1CCN(CC(=O)Nc2ccc(OC)c(OC)c2)CC1`?
MEKK3 PB1 HTS: 107; MEKK2 mut-MEK5: 7; IMP-1 inh: -2; MEKK2 WT-MEK5: 111; VIM-2 inhibitor: 1

How did Cc1cc(C)n(-c2nc(NCCN(C)C)c3c4c(sc3n2)COC(C)(C)C4)n1 do in these assays?
MEKK3 PB1 HTS: 95; MEKK2 mut-MEK5: 1; IMP-1 inh: -4; MEKK2 WT-MEK5: 106; VIM-2 inhibitor: -1

What do the screens show for `COc1ccc(N=Nc2nc3ccc(Br)cc3n2C)cc1`?
IMP-1 inh: 25*; VIM-2 inhibitor: 26*; VIM-2 confirm: -2; TEM-1 counter: -5; IMP-1 inh conf: -4

How did CN1CCS/C1=C/C=C1\SC(=S)N(CC(=O)O)C1=O do in these assays?
MEKK3 PB1 HTS: 68; MEKK2 mut-MEK5: -15; IMP-1 inh: 6.8*; MEKK2 WT-MEK5: 67; VIM-2 inhibitor: 9.6*; VIM-2 confirm: 8; TEM-1 counter: -7; IMP-1 inh conf: 2

How did COc1ccc(C2=NOC(C(=O)N3CCN(C(=O)c4ccco4)CC3)C2)cc1OC (configuration not stated) do in these assays?
MEKK3 PB1 HTS: 100; MEKK2 mut-MEK5: -11; IMP-1 inh: 0; MEKK2 WT-MEK5: 96; VIM-2 inhibitor: -1

Results for O=C(CC12CC3CC(CC(C3)C1)C2)NC(Cc1ccccc1)C(=O)O (configuration not stated) ?
MEKK3 PB1 HTS: 102; MEKK2 mut-MEK5: 2; IMP-1 inh: -3; MEKK2 WT-MEK5: 107; VIM-2 inhibitor: -2

Results for O=C(Cc1ccc([N+](=O)[O-])cc1)NCc1cccnc1 ?
MEKK3 PB1 HTS: 99; MEKK2 mut-MEK5: 0; IMP-1 inh: -2; MEKK2 WT-MEK5: 100; VIM-2 inhibitor: -1

How did Nc1ccc2c3c(cccc13)C(=O)N(c1ccccc1)C2=O do in these assays?
MEKK3 PB1 HTS: 102; MEKK2 mut-MEK5: 4; IMP-1 inh: 37*; MEKK2 WT-MEK5: 101; VIM-2 inhibitor: 35*; VIM-2 confirm: 35*; TEM-1 counter: 47*; IMP-1 inh conf: 33*

How did CCCCn1c(=N)n(CC(=O)c2ccco2)c2ccccc21 do in these assays?
MEKK3 PB1 HTS: 101; MEKK2 mut-MEK5: 5; IMP-1 inh: -1; MEKK2 WT-MEK5: 102; VIM-2 inhibitor: -2

How did CCCCn1c(=O)[nH]c2nc3cc(N)ccc3nc2c1=O do in these assays?
MEKK3 PB1 HTS: 93; MEKK2 mut-MEK5: -3; IMP-1 inh: 17*; MEKK2 WT-MEK5: 95; VIM-2 inhibitor: 19*; VIM-2 confirm: 22*; TEM-1 counter: 31*; IMP-1 inh conf: 18*

How did Cc1cc(C)nc(-n2ncc3c2CC(C)CC3=O)n1 (configuration not stated) do in these assays?
MEKK3 PB1 HTS: 104; MEKK2 mut-MEK5: -5; IMP-1 inh: -3; MEKK2 WT-MEK5: 100; VIM-2 inhibitor: -1

What do the screens show for `Oc1sc(C=Nc2ccccc2)c2ccccc12`?
MEKK3 PB1 HTS: 106; MEKK2 mut-MEK5: 0; IMP-1 inh: 15*; MEKK2 WT-MEK5: 95; VIM-2 inhibitor: 17*; VIM-2 confirm: 23*; TEM-1 counter: 0; IMP-1 inh conf: 4

How did CCN(CC)c1ccc2c(-c3ccc(S(=O)(=O)O)cc3S(=O)(=O)[O-])c3ccc(=[N+](CC)CC)cc-3oc2c1 do in these assays?
MEKK3 PB1 HTS: 100; MEKK2 mut-MEK5: -6; IMP-1 inh: 104*; MEKK2 WT-MEK5: 96; VIM-2 inhibitor: 104*; VIM-2 confirm: 85*; TEM-1 counter: 150*; IMP-1 inh conf: 80*

What do the screens show for `Cc1cccc(N2C(=O)c3cccc4c(N)ccc(c34)C2=O)c1`?
MEKK3 PB1 HTS: 105; MEKK2 mut-MEK5: 2; IMP-1 inh: 25*; MEKK2 WT-MEK5: 96; VIM-2 inhibitor: 21*; VIM-2 confirm: 21*; TEM-1 counter: 31*; IMP-1 inh conf: 19*

What do the screens show for `Cc1cc(/C=C2/C(=O)NN(c3ccccc3)C2=O)c(C)n1-c1ccc(O)cc1`?
MEKK3 PB1 HTS: 94; MEKK2 mut-MEK5: -2; IMP-1 inh: -3; MEKK2 WT-MEK5: 83; VIM-2 inhibitor: 1

How did CCN(CC)S(=O)(=O)c1cccc(-c2nnc(SCC(N)=O)n2CCc2ccccc2)c1 do in these assays?
MEKK3 PB1 HTS: 106; MEKK2 mut-MEK5: 21; IMP-1 inh: -2; MEKK2 WT-MEK5: 116; VIM-2 inhibitor: -3

Results for CCN(CC)C(=O)C1c2ccccc2Oc2ccccc21 ?
MEKK3 PB1 HTS: 106; MEKK2 mut-MEK5: 13; IMP-1 inh: 17*; MEKK2 WT-MEK5: 108; VIM-2 inhibitor: 18*; VIM-2 confirm: 2; TEM-1 counter: 1.6*; IMP-1 inh conf: 1

What do the screens show for `Nc1cccc(N2C(=O)c3cccc4c(N)ccc(c34)C2=O)c1`?
MEKK3 PB1 HTS: 96; MEKK2 mut-MEK5: 5; IMP-1 inh: 18*; MEKK2 WT-MEK5: 96; VIM-2 inhibitor: 22*; VIM-2 confirm: 18*; TEM-1 counter: 21*; IMP-1 inh conf: 14*

What do the screens show for `FC(F)(F)c1cccc(OCCOCCn2cncn2)c1`?
MEKK3 PB1 HTS: 89; MEKK2 mut-MEK5: 0; IMP-1 inh: -1; MEKK2 WT-MEK5: 98; VIM-2 inhibitor: -5
